Data from ChEMBL document CHEMBL5120929, “Inhibitor Screen Identifies Covalent Inhibitors of the Protein Histidine Phosphatase PHPT1” (ACS Med Chem Lett, 2022).
Active and inactive are the calls of the source. The rule behind the calls is not given here.

What was measured:
[1] = molecular target: T1, 14 kDa phosphohistidine phosphatase (Homo sapiens, UniProt Q9NRX4); assay: Inhibition of PHPT1 (unknown origin) using DiFMUP as fluorogenic substrate incubated for 30 mins followed by substrate addition and measured every 60 seconds for 30 mins by fluorogenic assay
T1 sequence (Q9NRX4 whole entry): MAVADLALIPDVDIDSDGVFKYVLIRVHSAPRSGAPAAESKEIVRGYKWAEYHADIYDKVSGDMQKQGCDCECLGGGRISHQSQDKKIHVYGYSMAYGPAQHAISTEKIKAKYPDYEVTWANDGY

[2] = molecular target: T2, 14 kDa phosphohistidine phosphatase (Homo sapiens) (UniProt Q9NRX4); assay: Mixed inhibition of PHPT1 (unknown origin) assessed as change in Km and Vmax at above 150 uM using DifMUP as substrate by Michaelis-Menten based analysis
T2 sequence (whole entry): T1 sequence (Q9NRX4 whole entry)

[3] = molecular target: T2, 14 kDa phosphohistidine phosphatase (Homo sapiens); assay: Competitive inhibition of PHPT1 (unknown origin) assessed as change in Km and Vmax at below 150 uM using DifMUP as substrate by Michaelis-Menten based analysis
[4] = molecular target: T2, 14 kDa phosphohistidine phosphatase (Homo sapiens); assay: Inhibition of PHPT1 (unknown origin) assessed as inactivation constant measured up to 100 uM incubated up to 30 mins using DiFMUP as fluorogenic substrate by fluorogenic assay
Method in brief: (§1)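 Kinetics of time-dependent PHPT1 inactivation in the fluorogenic activity assay. Observed inactivation rate constants (kobs) were plotted against inhibitor concentration to obtain kinact and KI.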

[5] = molecular target: T3, Mediator of RNA polymerase II transcription subunit 25 (Homo sapiens, UniProt Q71SY5); assay: Inhibition of Med25 transcriptional activation in human MCF-7 cells by fluorescence polarization assay; format: cell-based; conditions: mcf7
T3 sequence (Q71SY5 whole entry): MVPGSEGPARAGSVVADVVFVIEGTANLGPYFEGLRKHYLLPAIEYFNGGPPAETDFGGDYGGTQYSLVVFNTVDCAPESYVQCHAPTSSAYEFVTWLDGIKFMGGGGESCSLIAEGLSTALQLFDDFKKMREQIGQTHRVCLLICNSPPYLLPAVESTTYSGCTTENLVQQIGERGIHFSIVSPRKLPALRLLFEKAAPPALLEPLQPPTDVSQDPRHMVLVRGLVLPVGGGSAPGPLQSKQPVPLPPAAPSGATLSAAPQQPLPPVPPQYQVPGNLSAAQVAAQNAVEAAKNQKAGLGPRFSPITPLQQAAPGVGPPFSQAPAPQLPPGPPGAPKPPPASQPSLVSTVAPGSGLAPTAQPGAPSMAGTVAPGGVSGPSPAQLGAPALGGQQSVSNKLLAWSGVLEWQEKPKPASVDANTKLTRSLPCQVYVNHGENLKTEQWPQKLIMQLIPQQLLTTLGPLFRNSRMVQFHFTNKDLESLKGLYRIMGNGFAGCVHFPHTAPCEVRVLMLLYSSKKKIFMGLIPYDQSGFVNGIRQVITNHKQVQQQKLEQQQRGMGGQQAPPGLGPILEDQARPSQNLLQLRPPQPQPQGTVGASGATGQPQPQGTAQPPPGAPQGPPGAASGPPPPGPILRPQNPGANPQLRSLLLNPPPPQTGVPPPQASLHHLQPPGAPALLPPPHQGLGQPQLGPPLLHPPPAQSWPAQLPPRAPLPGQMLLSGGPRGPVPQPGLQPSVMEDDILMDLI

[6] = molecular target: T1, 14 kDa phosphohistidine phosphatase; assay: Inhibition of PHPT1 (unknown origin) assessed as inhibition constant measured up to 100 uM incubated up to 30 mins using DiFMUP as fluorogenic substrate by fluorogenic assay; method in brief: as §1
[7] = molecular target: T2, 14 kDa phosphohistidine phosphatase (Homo sapiens); assay: Time dependent inhibition of PHPT1 (unknown origin) at 10 uM using DiFMUP as fluorogenic substrate preincubated for 15 to 120 mins followed by substrate addition and measured for 30 mins by fluorogenic assay; conditions: time 45-150 min, TDE = time-dependent effect
[8] = molecular target: T2, 14 kDa phosphohistidine phosphatase (Homo sapiens); assay: Reversible inhibition of PHPT1 (unknown origin) at 1 mM using DiFMUP as fluorogenic substrate preincubated for 30 mins followed by substrate addition by dialysis method
Method in brief: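 Reversibility was tested by measuring PHPT1 inhibition in the fluorogenic activity assay before and after dialysis.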

[9] = molecular target: T2, 14 kDa phosphohistidine phosphatase (Homo sapiens); assay: Time dependent inhibition of PHPT1 (unknown origin) at 20 uM using DiFMUP as fluorogenic substrate preincubated for 15 to 120 mins followed by substrate addition and measured for 30 mins by fluorogenic assay; conditions: time 45-150 min, TDE = time-dependent effect

SMILES: O=[N+]([O-])c1cc([As](=O)(O)O)ccc1O [ROXARSONE]
- IC50 [1]: 80 µM
- inhibition [2]: Active
- inhibition [3]: Active

SMILES: Cc1cc(O)c(C=O)c2c1C(=O)Oc1c(C)c(O)c3c(c1O2)C(O)OC3=O (centres undefined) [NORSTICTIC ACID]
- Kinact [4]: 1.7 min⁻¹
- IC50 [5]: 2.3 µM
- Ki [6]: 90 µM
- IC50 [1]: 7.9 µM
- inhibition [7]: Tde

SMILES: CC(=O)Nc1cc([As](=O)(O)O)ccc1O [ACETARSONE]
- inhibition [8]: Active
- IC50 [1]: 100 µM
- inhibition [2]: Active
- inhibition [3]: Active

SMILES: COc1cc(C)c2c(c1C=O)Oc1c(c(C)c(O)c3c1C(O)OC3=O)OC2=O (centres undefined) [STICTIC ACID]
- IC50 [1]: 22 µM
- inhibition [9]: Tde
